Assay results reported in ChEMBL document CHEMBL1131079, “Synthesis and evaluation of 2-amino-9-(3-hydroxymethyl-4-alkoxycarbonyloxybut-1-yl)purines as potential prodrugs of penciclovir” (J Med Chem, 1998).
Converted amounts (≈) assume the structure as drawn.

Tests used:
[1] = Half-life by the HPLC using a C18 reversed-phase column at pH 7.4(sodium phosphate buffer) and 37 degree C.; format: ADME
Procedure, shortened: (§1)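 Compound at 125 μM final (from 2.5 mM stock) incubated at 37 °C in HCl/NaCl buffer pH 1.2 or sodium phosphate buffer pH 6.0, 7.4 or 8.0. Aliquots taken at intervals were diluted into 0.1 M phosphate pH 7.0 and run isocratically on a C18 column with 0.1% phosphoric acid/MeCN eluents. Half-life calculated from remaining parent concentration.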

[2] = Half-life by the HPLC using a C18 reversed-phase column at pH 6.0 (sodium phosphate buffer) and 37 degree C.; format: ADME; procedure, shortened: as §1
Mus musculus = organism: Mus musculus; assay: The total amount of penciclovir recovered in the urine over a 48-h period was determined by HPLC using a C18 reversed-phase column in mouse.; format: ADME, organism-based; conditions: in vivo
Procedure, shortened: (§2)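 Urine collected 48 h in metabolic cages over sodium azide, then filtered. Penciclovir quantified by C18 HPLC with a three-step phosphoric acid/MeCN gradient, UV 248 nm. Result expressed as total urinary penciclovir, % of dose.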

[3] = Half-life by the HPLC using a C18 reversed-phase column at pH 1.2 (HC/NaCl buffer) and 37 degree C.; format: ADME; conditions: HCl/NaCl buffer; procedure, shortened: as §1
Vero = assay: Compound was tested for cytotoxicity in Vero cells (concentration required to reduce the OD value by 50% of the control); format: functional; conditions: Chlorocebus sabaeus
Procedure, shortened: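 Vero cells (ATCC) seeded at 5 × 10³ cells/well and grown 24 h in EMEM, then exposed to a range of compound concentrations for 3 days at 37 °C, 5% CO₂. MTT added for a further 4 h, formazan dissolved in DMSO, OD read at 540 nm. CC50 is the concentration giving 50% OD reduction versus control. Quadruplicate wells, experiment repeated twice.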

[4] = Half-life by the HPLC using a C18 reversed-phase column at pH 8..0(sodium phosphate buffer) and 37 degree C.; format: ADME; procedure, shortened: as §1
Human alphaherpesvirus 1 = assay: Compound was tested for in vitro antiviral activity against herpes viruses of type 1 (HSV-1,KOS strain) (concentration required to reduce the OD value by 50% of the virus infected control); format: functional, organism-based
Procedure, shortened: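 Dye-uptake assay. Vero cells (10⁵ cells/mL) in EMEM with 5% FBS were infected with HSV-1 KOS at 100 PFU/well. After 1 h adsorption, serial 3-fold compound dilutions from 125 μM were added in quadruplicate. After 48 h at 37 °C, neutral red uptake was eluted and read at 550 nm. EC50 derived by quantal probit analysis against virus and cell controls.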

Rattus norvegicus = organism: Rattus norvegicus; assay: The total amount of penciclovir recovered in the urine over a 48-h period was determined by HPLC using a C18 reversed-phase column in rat.; format: ADME, organism-based; conditions: in vivo; procedure, shortened: as §2
[5] = Solubility at 20 degree C was determined by the comparison of th UV absorbance of the saturated solution of each compound at 290 nm with that of the standard curve.

Compound | half-life [1] [days] | half-life [2] [days] | Urinary penciclovir recovery over 48 h (% of dose) (Mus musculus) [%] | half-life [3] [days] | CC50 (Vero) [µM] | half-life [4] [days] | EC50 (Human alphaherpesvirus 1) [µM] | urinary penciclovir recovery, % of dose (Rattus norvegicus) [%] | solubility at 0.29 µM [5] [mg/mL]
COC(=O)OCC(CO)CCn1cnc2cnc(N)nc21 (configuration not stated) | 1 | 18 | 45 | 23 | > 500 | 0.5 | > 125 | 39 | 14.1 (≈ 47.7 mM)
CCOC(=O)OCC(CO)CCn1cnc2cnc(N)nc21 (configuration not stated) | 7 | 112 | 50 | 35 | > 500 | 3 | > 125 | 40 | 20 (≈ 64.7 mM)
Nc1nc2c(ncn2CCC(CO)CO)c(=O)[nH]1 [PENCICLOVIR] | – | – | 3 | – | > 500 | – | 8.65 | 9 | –
CCCCOC(=O)OCC(CO)CCn1cnc2cnc(N)nc21 (configuration not stated) | 11 | 74 | 38 | 29 | > 500 | 5 | > 125 | 41 | 15 (≈ 44.5 mM)
Nc1ncc2ncn(CCC3COC(=O)OC3)c2n1 | 0.12 | 2.6 | 27 | – | > 500 | 0.07 | > 125 | 15 | –
CC(C)COC(=O)OCC(CO)CCn1cnc2cnc(N)nc21 (configuration not stated) | 17 | 87 | 38 | 28 | > 500 | 8 | > 125 | 37 | 1.5 (≈ 4.45 mM)
CC(=O)OCC(CCn1cnc2cnc(N)nc21)COC(C)=O [FAMCICLOVIR] | – | – | 48 | – | > 500 | – | > 125 | 40 | –
CC(C)OC(=O)OCC(CO)CCn1cnc2cnc(N)nc21 (configuration not stated) | 61 | > 200 | 53 | 88 | > 500 | 26 | > 125 | 40 | 139 (≈ 429 mM)
CC(C)CCOC(=O)OCC(CO)CCn1cnc2cnc(N)nc21 (configuration not stated) | 11 | 65 | 51 | 24 | 357 | 6 | > 125 | 40 | 5.6 (≈ 15.9 mM)
CCCOC(=O)OCC(CO)CCn1cnc2cnc(N)nc21 (configuration not stated) | 10 | 89 | 51 | 29 | > 500 | 4 | > 125 | 34 | 68 (≈ 210 mM)
CCCCCOC(=O)OCC(CO)CCn1cnc2cnc(N)nc21 (configuration not stated) | 7 | 17 | 47 | 25 | > 500 | 5 | > 125 | 38 | 4.2 (≈ 12 mM)
